The EternaBench riboswitch data

System: MS2 coat protein
Assay: apparent Kd, MS2 coat protein; higher = weaker binding; RNA-MaP array; FMN 200 µM where present
Summary of the method: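 Designs were transcribed by stalled E. coli RNA polymerase on Illumina sequencing-chip clusters. They were titrated with SNAP-549-labelled MS2 coat protein from 0.7 or 1.5 nM, doubling to 3 µM, in 100 mM Tris-HCl pH 7.5, 80 mM KCl, 4 mM MgCl2, BSA, DTT, yeast tRNA and Tween-20, without and then with constant ligand. The apparent Kd is the median of filtered per-cluster fits after normalisation of green signal to red-channel RNA signal and control-cluster median Fmax.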

[1] = designed as: OFF switch for flavin mononucleotide, no ligand
[2] = ligand present: flavin mononucleotide, designed as: OFF switch for flavin mononucleotide
[3] = designed as: ON switch for flavin mononucleotide, no ligand
[4] = ligand present: flavin mononucleotide, designed as: ON switch for flavin mononucleotide

Row | Sequence | apparent Kd [1] [nM] | apparent Kd [2] [nM] | apparent Kd [3] [nM] | apparent Kd [4] [nM]
1 | GUCAGGUCGUGAGGAUAUACAACACUGCUUCGGCAGUGUAUUAAGAUCACAUGAGGAUCACCCAUGUAGAAGGCACGAGCUGAU | 14.1 | 210 |  | 
2 | CGAUAUAUGAAGGGCGAAAGCCCACAUGAGGAUCACCCAUGUAGAAGGCGAUCCGCAACGCGGAUCGAGGAUAUAUAGUAUACA | 9.48 | 10.4 |  | 
3 | GGGUACAUCGGAGGAUAUCAUGUAAUUACAUGAGGAUCACCCAUGUCGAUGGAGACAUCGGAGAUUGAGAAGGCCGAUGUACCG |  |  | 316 | 12.4
4 | GUAGCAUACCGAGGAUAUUCAGGGAAUAAAUAAACAUGAGGAUCACCCAUGUGGCGAAAGCCUAGGGAGAAGGCGGAAUGCUAC |  |  | 83.6 | 21.5
5 | AGAGGUCGCACAGGAUAUCAUACAUGAGGAUCACCCAUGUCAGAAAACAAAUGAGAAGGGUGCGCAUUAAUUGCUUGUGAAGAA |  |  | 15.1 | 5.12
6 | CGGGCGGGAGGAUAUGCGUGGAUUGUUCUCGUAUGGUGUCUACAUGAGGAUCACCCAUGUAGAAGGCUUGUUUG | 14.1 | 16.7 |  | 
7 | UUUGUAUAGGUAGGAUAUACUUUCAAUUUUUUUUUCCUUACAUGAGGAUCACCCAUGUUUACAUUGUAGAAGGACCUCAUUGUU | 250 | 326 |  | 
8 | CGCACUAUACAUGAGGAUCACCCAUGUUAUUAUGAGAUAGUCAGAAGGCAUUGUUAGUGAUAUUAUGAGGAUAUGAAUAGUGCG |  |  | 156 | 89.8
9 | GUUACCGUAGGAUAUACAUGAGGAUCACCCAUGUACUCAGUCGAUGGAUAAGAGUACUGUAGAAGGGCGCCGGC | 140 | 150 |  | 
10 | GGUUAAUAUCGAGGAUAUGUCUAGACACAUGAGGAUCACCCAUGUAUGUGUAUAGAAGGCGAUAUUAACAGCAUGUUACAUGCU |  |  | 40.8 | 16
11 | AACUAGCUAGGAUAUACAUGAGGAUCACCCAUGUAAAAAAAAAAAAAAAGAUUUAUAUGUAGAAGGAGCUAGUA | 40.1 | 65.8 |  | 
12 | CCGAUAAAUGGAGGAUAUGGAGCCUUAUUGGCUCCAGAAGGCUAAUAACAUGAGGAUCACCCAUGUCGGCGGUCUAAUGACCGA |  |  | 81.3 | 33
13 | GCUUUAUUGGUCAGGAUAUACAUUUGUUACUCUUUGUAGAAGGGACAUGAGGAUCACCCAUGUACUUUACAUUC | 16 | 17.4 |  | 
14 | AUAAUGAGUCAAGGAUAUCCGAGCUGAAUGCUUGGAGAAGGUGACAUGAGGAUCACCCAUGUCUCUCCGAGCAUGGUAUUCUCA | 28.4 | 26.6 |  | 
15 | AGCUGUGGCCGAGGAUAUCUGAACUCAAUAACCGAAAUAUAAUCGGACAUGAGGAUCACCCAUGUAGAGAAGGCGGUCUCAGCA | 34 | 56.5 |  | 
16 | CGCGAAAACAUAGGAUAUUGUUACAUGAGGAUCACCCAUGUCAACCAUGUAGCUCGAAUUGUUGACAAGAAGGAUGAGGUCGCG |  |  | 48.3 | 103
17 | CCCACAUGAGGAUAUCCAUCUGGAUCAGACUAGAUCCUGAUGGAGAAGGUACAUGAGGAUCACCCAUGUGUGGG | 301 | 222 |  | 
18 | CUAGAAAGGACAGGAUAUCGGGAUCGAACACCCGACAUGAGGAUCACCCAUGUCGCAAAAGAUAGCGAGAAGGGUCGGACACAA |  |  | 45.8 | 14.1
19 | AGUCAGAGAGGAUAUACAUGGGAAAAAAAAGUAAGAUCCCUACAUGAGGAUCACCCAUGUAGAAGGCUCUGACA | 28.6 | 36 |  | 
20 | AAAGCAACAUGAGGAUCACCCAUGUAGGAUAUCGCUAUUGUAAUCAUGAAACAUGAUUACAAUAGCGAGAAGGACAUAUGCUGG | 21.7 | 23.3 |  | 
21 | CGCUAGGAUGGGUCUAAUGGACCACAGGAUAUGCUUGUACAUGAGGAUCACCCAUGUAAUAUUGUGCAGAAGGGUGGAUUCACG |  |  | 54.8 | 8.27
22 | GACUGCUGAGGAUAUACAUGAGGAUCACCCAUGUGCUUCAGCAUCGAAAGAUGCAUUGGUAGAAGGUAGUAGUC | 11.4 | 20.1 |  | 
23 | AAUUAUUGAUGAGGAUAUUGUGGUGAAACACCACAAGAAGGCAUUAUACACAUGAGGAUCACCCAUGUGAGCCUGAUGCAUAUA | 17.3 | 28.9 |  | 
24 | AUAAUUUUAUAUAUCAUAUAAAUCAGAAGGCAUAACAUGAGGAUCACCCAUGUAUAUUAUUGUUAUGAGGAUAUGAUUUAGUUA | 15.8 | 65.5 |  | 
